Test results taken from ChEMBL document CHEMBL3580605, “Melampodium leucanthum, a source of cytotoxic sesquiterpenes with antimitotic activities” (J Nat Prod, 2015).
The source made the active and inactive calls. The calls are words filed in the database; no cut-off is given here.

Experiments:
[1] = molecular target: Serine/threonine-protein kinase PLK1 (Homo sapiens) (UniProt P53350); assay: Inhibition of PLK1 Thr210 phosphorylation in human HeLa cells at 10 uM by immunoblotting method; type: cell-based
Procedure, shortened: (§1)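 HeLa and DU 145 cells were given vehicle, 100 nM BI 2536 or 10 µM test compounds. Lysed and immunoblotted for total PLK1 and phospho-Thr210-PLK1.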

[2] = molecular target: Serine/threonine-protein kinase PLK1 (Homo sapiens) (UniProt P53350); assay: Inhibition of PLK1 Thr210 phosphorylation in human DU145 cells at 10 uM by immunoblotting method; type: cell-based; settings: DU-145; procedure, shortened: as §1
DU-145 [3] = assay: Inhibition of colony formation of human DU145 cells at 5 to 20 uM incubated for 4 hrs followed by drug wash-out and measured after 9 days post drug wash-out by crystal violet staining based clonogenic assay; type: functional, cell-based
Procedure, shortened: (§2)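 300 DU 145 cells were allowed to adhere, then exposed to vehicle (0.5% DMSO final) or compound for 4 h. Washed with DPBS and regrown in fresh medium. Fixed and stained with 0.5% crystal violet in 10% methanol; colonies counted. Legend states 9 days, methods 14 days. One-way ANOVA with Dunnett's post-hoc test; n = 2–9 experiments.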

PC-3 [4] = assay: Induction of aberrant bipolar mitotic spindles in human PC3 cells at 25 uM incubated for 18 hrs by indirect immunofluorescence microscopy; type: functional, cell-based
Procedure, shortened: (§3)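 Cells adhered overnight on glass coverslips, then were treated for 18 h. They were fixed in cold methanol (4 °C, 5 min) and blocked with 10% bovine calf serum for 20 min. Stained with monoclonal anti-β-tubulin (1:400, 2 h, 37 °C), then FITC anti-mouse IgG (1:200, 1 h, 37 °C), and 0.1 µg/mL DAPI. Spindles scored by indirect immunofluorescence; BI2536 at 100 nM served as positive control.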

HeLa [5] = assay: Induction of monopolar mitotic spindles in human HeLa cells at 25 uM incubated for 18 hrs by indirect immunofluorescence microscopy; type: functional, cell-based; procedure, shortened: as §3
SK-OV-3 [6] = assay: Growth inhibition of human SKOV3-MDR1-M6/6 cells by sulforhodamine B assay; type: functional, cell-based
Procedure, shortened: (§4)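 Isogenic ovarian pair: parental SK-OV-3 and its Pgp-expressing single-cell clone SK-OV-3/MDR-1-M6/6, tested by SRB assay. IC50 is interpolated from a 4-parameter nonlinear regression against vehicle control. Rr = IC50 in M6/6 divided by IC50 in SK-OV-3.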

HeLa [7] = assay: Inhibition of PLK1 protein accumulation in human HeLa cells at 10 uM by immunoblotting method; type: functional, cell-based; procedure, shortened: as §1
DU-145 [8] = assay: Induction of apoptosis in human DU145 cells assessed as increase in PARP cleavage at 10 uM after 24 hrs by immunoblotting method; type: functional, cell-based
Procedure, shortened: (§5)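 HeLa and DU 145 cells were given vehicle, BI2536 (100 nM) or test compounds (10 µM) for 24 h. Lysed with protease inhibitors; equal protein run on SDS-PAGE, transferred to PVDF, and probed for cleaved PARP (1:1000) with actin as loading control; ECL detection.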

SK-OV-3 [9] = assay: Resistance index, ratio of IC50 for human SKOV3-MDR1-M6/6 cells to IC50 for human SKOV3 cells; type: functional; procedure, shortened: as §4
HeLa [10] = assay: Growth inhibition of human HeLa cells by sulforhodamine B assay; type: functional, cell-based
Procedure, shortened: (§6)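 SRB assay. DU 145 cells were grown in IMEM with 10% FBS and gentamicin, PC-3 in RPMI 1640 with 10% FBS and gentamicin, and HeLa in BME with 10% FBS and gentamicin. Cytotoxicity was read as a fall in cell density below the density at the time of drug addition. Each concentration was tested in triplicate, n = 2–9 independent experiments. IC50 is the concentration giving 50% inhibition of proliferation versus vehicle control, interpolated from a 4-parameter nonlinear regression; mean ± SE.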

SK-OV-3 [11] = assay: Growth inhibition of human SKOV3 cells by sulforhodamine B assay; type: functional, cell-based; procedure, shortened: as §4
DU-145 [12] = assay: Growth inhibition of human DU145 cells by sulforhodamine B assay; type: functional, cell-based; procedure, shortened: as §6
HeLa [13] = assay: Induction of aberrant bipolar mitotic spindles in human HeLa cells at 25 uM incubated for 18 hrs by indirect immunofluorescence microscopy; type: functional, cell-based; procedure, shortened: as §3
Tubulin (Sus scrofa) [14] = molecular target: T1, Tubulin (Sus scrofa) (UniProt P02554+P02550); assay: Inhibition of porcine tubulin polymerization at 10 uM incubated for 1 hr by turbidimetry; type: protein assay
PC-3 [15] = assay: Induction of monopolar mitotic spindles in human PC3 cells at 25 uM incubated for 18 hrs by indirect immunofluorescence microscopy; type: functional, cell-based; procedure, shortened: as §3
DU-145 [16] = assay: Inhibition of PLK1 protein accumulation in human DU145 cells at 10 uM by immunoblotting method; type: functional, cell-based; procedure, shortened: as §1
HeLa [17] = assay: Induction of apoptosis in human HeLa cells assessed as increase in PARP cleavage at 10 uM after 24 hrs by immunoblotting method; type: functional, cell-based; procedure, shortened: as §5
PC-3 [18] = assay: Growth inhibition of human PC3 cells by sulforhodamine B assay; type: functional, cell-based; procedure, shortened: as §6
A10 = assay: Growth inhibition of rat A10 cells by sulforhodamine B assay; type: cell-based
DU-145 [19] = assay: Inhibition of colony formation of human DU145 cells incubated for 4 hrs followed by drug wash-out and measured after 14 days post drug wash-out by crystal violet staining based clonogenic assay; type: functional, cell-based; procedure, shortened: as §2
HeLa [20] = assay: Induction of monopolar mitotic spindles in human HeLa cells at 7.5 uM incubated for 18 hrs by indirect immunofluorescence microscopy; type: functional, cell-based; procedure, shortened: as §3
PC-3 [21] = assay: Induction of aberrant bipolar mitotic spindles in human PC3 cells at 7.5 uM incubated for 18 hrs by indirect immunofluorescence microscopy; type: functional, cell-based; procedure, shortened: as §3
PC-3 [22] = assay: Induction of monopolar mitotic spindles in human PC3 cells at 7.5 uM incubated for 18 hrs by indirect immunofluorescence microscopy; type: functional, cell-based; procedure, shortened: as §3
HeLa [23] = assay: Induction of aberrant bipolar mitotic spindles in human HeLa cells at 7.5 uM incubated for 18 hrs by indirect immunofluorescence microscopy; type: functional, cell-based; procedure, shortened: as §3
HeLa [24] = assay: Induction of monopolar mitotic spindles in human HeLa cells at 100 nM incubated for 18 hrs by indirect immunofluorescence microscopy; type: functional, cell-based; procedure, shortened: as §3
PC-3 [25] = assay: Induction of monopolar mitotic spindles in human PC3 cells at 100 nM incubated for 18 hrs by indirect immunofluorescence microscopy; type: functional, cell-based; procedure, shortened: as §3
DU-145 [26] = assay: Induction of apoptosis in human DU145 cells assessed as increase in PARP cleavage at 100 nM after 24 hrs by immunoblotting method; type: functional, cell-based; procedure, shortened: as §5
HeLa [27] = assay: Inhibition of PLK1 protein accumulation in human HeLa cells at 100 nM by immunoblotting method; type: functional, cell-based; procedure, shortened: as §1
DU-145 [28] = assay: Inhibition of PLK1 protein accumulation in human DU145 cells at 100 nM by immunoblotting method; type: functional, cell-based; procedure, shortened: as §1
HeLa [29] = assay: Induction of apoptosis in human HeLa cells assessed as increase in PARP cleavage at 100 nM after 24 hrs by immunoblotting method; type: functional, cell-based; procedure, shortened: as §5
Tubulin (Sus scrofa) [30] = molecular target: T1, Tubulin (Sus scrofa); assay: Inhibition of porcine tubulin polymerization at 10 to 100 uM incubated for 1 hr by turbidimetry; type: protein assay
PC-3 [31] = assay: Induction of monopolar mitotic spindles in human PC3 cells at 10 uM incubated for 18 hrs by indirect immunofluorescence microscopy; type: functional, cell-based; procedure, shortened: as §3
HeLa [32] = assay: Induction of monopolar mitotic spindles in human HeLa cells at 10 uM incubated for 18 hrs by indirect immunofluorescence microscopy; type: functional, cell-based; procedure, shortened: as §3
PC-3 [33] = assay: Induction of aberrant bipolar mitotic spindles in human PC3 cells at 10 uM incubated for 18 hrs by indirect immunofluorescence microscopy; type: functional, cell-based; procedure, shortened: as §3
HeLa [34] = assay: Induction of aberrant bipolar mitotic spindles in human HeLa cells at 10 uM incubated for 18 hrs by indirect immunofluorescence microscopy; type: functional, cell-based; procedure, shortened: as §3
PC-3 [35] = assay: Induction of cell cycle arrest in human PC3 cells at 1.5 uM to 5 uM incubated for 18 hrs by flow cytometry method; type: functional, cell-based
Procedure, shortened: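 PC-3 cells were treated with vehicle (DMSO) or compound for 18 h. Stained with Krishan's reagent (propidium iodide), and DNA content read by flow cytometry for cell cycle distribution.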

DU-145 [36] = assay: Selectivity index, ratio of IC50 for human PC3 cells to IC50 for human DU145 cells; type: functional
Procedure, shortened: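 Ratio of SRB IC50 values from PC-3 and DU 145 prostate cells, each measured by 4-parameter nonlinear regression of triplicate concentration-response data.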

T1 sequence (P02550 whole entry, looked up): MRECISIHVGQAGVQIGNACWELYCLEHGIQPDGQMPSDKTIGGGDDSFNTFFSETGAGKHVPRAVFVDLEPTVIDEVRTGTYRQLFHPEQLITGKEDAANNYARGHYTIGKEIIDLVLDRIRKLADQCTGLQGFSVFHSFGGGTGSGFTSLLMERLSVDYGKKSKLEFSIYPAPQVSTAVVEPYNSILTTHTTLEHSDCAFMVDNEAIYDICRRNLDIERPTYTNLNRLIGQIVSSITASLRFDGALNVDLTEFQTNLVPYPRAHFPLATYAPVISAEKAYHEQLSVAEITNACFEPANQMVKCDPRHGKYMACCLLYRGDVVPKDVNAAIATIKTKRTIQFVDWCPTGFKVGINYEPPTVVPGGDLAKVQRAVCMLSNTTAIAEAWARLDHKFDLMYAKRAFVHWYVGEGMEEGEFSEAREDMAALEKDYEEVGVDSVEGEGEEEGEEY
T1 sequence (P02554 whole entry, looked up): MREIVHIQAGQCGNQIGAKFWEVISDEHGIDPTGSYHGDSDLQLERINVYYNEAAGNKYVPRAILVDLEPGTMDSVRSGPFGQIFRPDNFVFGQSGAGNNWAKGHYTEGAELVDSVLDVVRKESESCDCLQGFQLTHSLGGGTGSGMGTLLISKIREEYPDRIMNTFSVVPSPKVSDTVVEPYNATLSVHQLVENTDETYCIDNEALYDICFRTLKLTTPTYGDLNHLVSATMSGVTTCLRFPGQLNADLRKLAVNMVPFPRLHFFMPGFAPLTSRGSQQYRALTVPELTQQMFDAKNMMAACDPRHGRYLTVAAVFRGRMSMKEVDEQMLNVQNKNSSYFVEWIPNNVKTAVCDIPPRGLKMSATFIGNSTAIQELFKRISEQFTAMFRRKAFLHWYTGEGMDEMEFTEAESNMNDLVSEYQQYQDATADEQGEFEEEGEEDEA
Chain of Serine/threonine-protein kinase PLK1 (Homo sapiens) (P53350 whole entry): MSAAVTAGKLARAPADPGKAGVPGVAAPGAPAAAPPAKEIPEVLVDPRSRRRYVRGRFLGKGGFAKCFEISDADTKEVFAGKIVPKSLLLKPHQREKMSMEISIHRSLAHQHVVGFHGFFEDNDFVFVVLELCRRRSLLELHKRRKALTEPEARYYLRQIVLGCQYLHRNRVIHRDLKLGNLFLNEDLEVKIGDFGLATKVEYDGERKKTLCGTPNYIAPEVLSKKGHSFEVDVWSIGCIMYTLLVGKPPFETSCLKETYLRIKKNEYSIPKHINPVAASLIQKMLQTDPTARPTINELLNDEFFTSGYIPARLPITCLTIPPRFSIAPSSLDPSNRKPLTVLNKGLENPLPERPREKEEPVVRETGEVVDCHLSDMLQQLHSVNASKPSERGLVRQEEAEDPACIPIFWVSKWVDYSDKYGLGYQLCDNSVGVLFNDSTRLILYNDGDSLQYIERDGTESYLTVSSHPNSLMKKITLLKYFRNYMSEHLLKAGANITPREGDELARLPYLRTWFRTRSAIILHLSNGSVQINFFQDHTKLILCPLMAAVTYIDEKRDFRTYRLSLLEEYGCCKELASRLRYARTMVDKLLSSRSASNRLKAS

| inhibition [1] | inhibition [2] | IC50 (SK-OV-3 [6]) | IC50 (HeLa [10]) | IC50 (SK-OV-3 [11]) | IC50 (DU-145 [12]) | inhibition (Tubulin (Sus scrofa) [14]) | IC50 (PC-3 [18]) | SMILES | inhibition (HeLa [7]) | Activity (DU-145 [8]) | Ratio IC50 (SK-OV-3 [9]) | inhibition (DU-145 [16]) | Activity (HeLa [17]) | IC50 (A10) | inhibition (DU-145 [19]) | other results |
| --- | --- | --- | --- | --- | --- | --- | --- | --- | --- | --- | --- | --- | --- | --- | --- | --- |
| inactive | inactive | 4400 nM | 3800 nM | 1700 nM | 5900 nM | Active | 8700 nM | C=C1C(=O)O[C@H]2[C@H]1[C@H](OC(=O)[C@@]1(C)O[C@H]1C)[C@H](OC(C)=O)/C(C(=O)OC)=C\C[C@@H](O)[C@]1(C)O[C@H]21 | inactive | Active | 2.6 | inactive | Active | 3000 nM | Dose-dependent effect | inhibition (DU-145 [3]): Active; Activity (PC-3 [4]): Active; Activity (HeLa [5]): Active; Activity (HeLa [13]): Active; Activity (PC-3 [15]): Active |
| inactive | inactive | 2000 nM | 1900 nM | 820 nM | 2600 nM | Active | 3100 nM | C=C1C(=O)O[C@H]2[C@H]1[C@H](OC(=O)[C@@]1(C)O[C@H]1C)[C@H](OC(C)=O)/C(C(=O)OC)=C\[C@H]1O[C@H]1[C@]1(C)O[C@H]21 | inactive | Active | 2.4 | inactive | Active | 1100 nM | Dose-dependent effect | Activity (HeLa [20]): Active; Activity (PC-3 [21]): Active; Activity (PC-3 [22]): Active; Activity (HeLa [23]): Active |
|  |  |  |  |  |  |  |  | CC[C@@H]1C(=O)N(C)c2cnc(Nc3ccc(C(=O)NC4CCN(C)CC4)cc3OC)nc2N1C1CCCC1 |  |  |  |  |  |  |  | Activity (HeLa [24]): Active; Activity (PC-3 [25]): Active; Activity (DU-145 [26]): Active; inhibition (HeLa [27]): Active; inhibition (DU-145 [28]): Active; Activity (HeLa [29]): Active |
| inactive | inactive | 1400 nM | 1700 nM | 570 nM | 1800 nM |  | 1700 nM | C=C1C(=O)O[C@H]2[C@H]1[C@H](OC(=O)[C@@]1(C)O[C@H]1C)[C@H](OC(C)=O)/C(C(=O)OC)=C\C=C/[C@]1(C)O[C@H]21 | inactive | Active | 2.5 | inactive | Active | 1700 nM | Dose-dependent effect | inhibition (Tubulin (Sus scrofa) [30]): Active; Activity (PC-3 [31]): Active; Activity (HeLa [32]): Active; Activity (PC-3 [33]): Active; Activity (HeLa [34]): Active; Activity (PC-3 [35]): inactive |
|  |  |  |  |  | 180 nM |  | 670 nM | C=C1C(=O)O[C@H]2[C@H]1[C@H](OC(=O)[C@@]1(C)O[C@H]1C)[C@@H](OC(C)=O)[C@@]1(C(=O)OC)C=CC=C(C)[C@H]21 |  |  |  |  |  |  |  | Ratio IC50 (DU-145 [36]): 3.7 |
|  |  | 1010 nM | 3.5 nM | 6.2 nM | 4 nM |  | 40 nM | CC(=O)O[C@H]1C(=O)[C@@]2(C)[C@H]([C@H](OC(=O)c3ccccc3)[C@]3(O)C[C@H](OC(=O)[C@H](O)[C@@H](NC(=O)c4ccccc4)c4ccccc4)C(C)=C1C3(C)C)[C@]1(OC(C)=O)CO[C@@H]1C[C@@H]2O [PACLITAXEL] |  |  | 162.9 |  |  |  |  |  |
